The results in this text go back to ChEMBL document CHEMBL1131596, “Novel potent nonpeptide aminopeptidase N inhibitors with a cyclic imide skeleton” (J Med Chem, 1998).

The term IC50 denotes the concentration that gives 50% inhibition. Read a high IC50 as weaker potency.

Molecules are shown by their SMILES.

Test [1] has as its target Aminopeptidase N (Homo sapiens, UniProt P15144). As to the kind of experiment: Inhibitory activity against aminopeptidase N assayed by the L-Ala-MCA method.
The target in test [2] is Dipeptidyl peptidase 4 (Homo sapiens, UniProt P27487). As to the kind of experiment: Inhibitory activity against dipeptidyl peptidase IV (DPP- IV). In a few lines: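 Enzymatic activity was measured in intact cells (DPP-IV as a membrane-associated ecto enzyme) using glycyl-L-proline 4-methylcoumaryl-7-amide (Gly-Pro-AMC) as the substrate.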
Dipeptidyl peptidase 4, sequence (P27487 whole entry): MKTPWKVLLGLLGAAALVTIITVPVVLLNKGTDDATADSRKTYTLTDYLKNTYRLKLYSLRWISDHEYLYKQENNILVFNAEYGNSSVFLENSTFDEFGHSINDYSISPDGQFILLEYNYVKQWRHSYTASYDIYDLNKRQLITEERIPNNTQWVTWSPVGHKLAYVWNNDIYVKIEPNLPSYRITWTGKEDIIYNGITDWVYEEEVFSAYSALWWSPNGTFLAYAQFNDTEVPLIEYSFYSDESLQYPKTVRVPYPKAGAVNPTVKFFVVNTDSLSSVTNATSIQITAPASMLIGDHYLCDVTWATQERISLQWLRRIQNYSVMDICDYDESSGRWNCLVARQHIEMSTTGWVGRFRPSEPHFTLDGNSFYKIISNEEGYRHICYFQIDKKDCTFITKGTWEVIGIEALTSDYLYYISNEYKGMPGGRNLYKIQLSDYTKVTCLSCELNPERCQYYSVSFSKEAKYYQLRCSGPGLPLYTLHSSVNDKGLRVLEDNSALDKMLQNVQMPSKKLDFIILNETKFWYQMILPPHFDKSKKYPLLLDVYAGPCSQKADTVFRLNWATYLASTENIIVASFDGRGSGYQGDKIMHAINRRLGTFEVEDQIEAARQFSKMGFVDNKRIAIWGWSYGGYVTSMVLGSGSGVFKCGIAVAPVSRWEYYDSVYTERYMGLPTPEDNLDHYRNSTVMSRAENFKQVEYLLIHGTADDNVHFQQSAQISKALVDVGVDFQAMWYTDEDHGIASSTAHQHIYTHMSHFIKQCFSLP

Aminopeptidase N, sequence (P15144 whole entry): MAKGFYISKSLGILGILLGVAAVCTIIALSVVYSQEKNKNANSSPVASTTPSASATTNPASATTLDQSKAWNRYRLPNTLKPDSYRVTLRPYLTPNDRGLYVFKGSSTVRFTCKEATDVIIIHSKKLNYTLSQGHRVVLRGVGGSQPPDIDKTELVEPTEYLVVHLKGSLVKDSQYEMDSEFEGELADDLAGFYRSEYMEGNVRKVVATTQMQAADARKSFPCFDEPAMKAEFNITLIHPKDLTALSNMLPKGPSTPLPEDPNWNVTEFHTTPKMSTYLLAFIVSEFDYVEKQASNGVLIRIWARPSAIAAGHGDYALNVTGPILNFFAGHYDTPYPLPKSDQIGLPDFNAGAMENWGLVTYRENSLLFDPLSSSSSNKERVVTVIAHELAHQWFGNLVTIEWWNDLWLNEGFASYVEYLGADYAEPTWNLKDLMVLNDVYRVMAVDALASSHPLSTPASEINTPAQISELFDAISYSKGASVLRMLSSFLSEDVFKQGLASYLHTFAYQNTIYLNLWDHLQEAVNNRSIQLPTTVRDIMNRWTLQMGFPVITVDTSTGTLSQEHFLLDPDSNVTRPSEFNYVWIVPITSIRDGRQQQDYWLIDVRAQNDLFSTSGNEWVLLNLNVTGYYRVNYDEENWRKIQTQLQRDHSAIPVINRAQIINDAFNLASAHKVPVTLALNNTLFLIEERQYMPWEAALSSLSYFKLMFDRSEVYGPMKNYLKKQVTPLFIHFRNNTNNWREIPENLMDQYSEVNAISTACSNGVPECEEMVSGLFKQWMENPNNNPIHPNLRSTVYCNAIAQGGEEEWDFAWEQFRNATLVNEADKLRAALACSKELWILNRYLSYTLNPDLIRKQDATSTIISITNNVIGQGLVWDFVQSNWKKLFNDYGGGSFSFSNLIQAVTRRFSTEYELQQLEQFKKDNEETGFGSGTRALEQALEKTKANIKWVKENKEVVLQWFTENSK

With `Cc1cccc(C)c1N1C(=O)c2cccc(O)c2C1=O`, the 50% inhibitory concentration (IC50) in test [1] is 265 µM.
`Cc1cccc(C)c1N1C(=O)c2ccc(N)cc2C1=O`: the IC50 in test [2] is 87.9 µM.
Still for that read-out and setting: in the case of `CC(C)c1cccc(C(C)C)c1N1C(=O)c2ccc(O)cc2C1=O` it was 65.9 µM.
Regarding `Cc1cccc(C)c1N1C(=O)c2cccc(N)c2C1=O`, the IC50 in test [1] and in test [2] was > 376 µM in each case.
As for `O=C1Cc2ccccc2C(=O)N1c1c(Cl)cccc1Cl`, the IC50 in test [1] was 144 µM; in test [2], > 327 µM.
In the case of `CC(C)c1cccc(C(C)C)c1N1C(=O)Cc2ccccc2C1=O`, the IC50 in test [1] is 10.9 µM; in test [2], > 311 µM.
In the same order, the values of `CC(C)c1ccc(N2C(=O)Cc3ccccc3C2=O)cc1` are > 358 µM and > 358 µM.
`Cc1cccc(C)c1N1C(=O)c2ccc(O)cc2C1=O` gave an IC50 in test [2] of 74.1 µM.
For the compound `O=C1Cc2ccccc2C(=O)N1c1ccccc1`, the IC50 in test [1] was 395 µM; in test [2] it was > 421 µM.
In the case of `Cc1ccc(C)c(N2C(=O)Cc3ccccc3C2=O)c1`, the IC50 in test [1] was 60.3 µM; in test [2], > 377 µM.
Consider `O=C([C@@H]1CCCN1)N1CCC[C@H]1B(O)O`, for which the IC50 is > 472 µM in test [1] and 86.3 µM in test [2].
As for `CC(C)c1ccccc1N1C(=O)Cc2ccccc2C1=O`, the results for the IC50 in test [1] and in test [2] were 194 µM and > 358 µM, respectively.
Turning to `CCc1cccc(CC)c1N1C(=O)c2ccccc2C1=O`, the IC50 in test [1] is 303 µM; in test [2], > 358 µM.
The matching figures for `CCc1ccccc1N1C(=O)Cc2ccccc2C1=O`: 67.1 µM and > 377 µM.
The matching figures for `Cc1cc(C)cc(N2C(=O)Cc3ccccc3C2=O)c1`: 23.4 µM and > 377 µM.
The matching figures for `CCc1cccc(CC)c1N1C(=O)c2ccc([N+](=O)[O-])cc2C1=O`: > 308 µM and > 308 µM.
Compound `CC(C)c1cccc(C(C)C)c1N1C(=O)c2cccc(O)c2C1=O` showed an IC50 in test [2] of 43.6 µM.
As to `CCc1cccc(CC)c1N1C(=O)Cc2ccccc2C1=O`, in test [2], the IC50 was > 341 µM.
For `COc1ccccc1N1C(=O)Cc2ccccc2C1=O`, the IC50 in test [1] is 110 µM; in test [2] it was > 374 µM.
Regarding `CCc1cccc(CC)c1N1C(=O)c2ccc(O)cc2C1=O`, the midpoint of inhibition in test [2], the IC50, lay at 43.3 µM.
Turning to `Cc1cccc(N2C(=O)Cc3ccccc3C2=O)c1C`, the figures for the IC50 in test [1] and in test [2] were 113 µM and > 377 µM, respectively.
As to `CC(C)c1cccc(C(C)C)c1N1C(=O)c2ccccc2C1=O`, the half-inhibitory concentration (IC50) in test [1] is > 325 µM.
On to `Cc1cccc(C)c1N1C(=O)c2ccccc2C1=O`, for which the IC50 in test [1] is > 398 µM.
Same read-out and setting: in the case of `CC(C)c1cccc(C(C)C)c1N1C(=O)c2cc3ccccc3cc2C1=O` it was > 280 µM.
In the case of `CSc1ccccc1N1C(=O)Cc2ccccc2C1=O`, the values for the IC50 in test [1] and in test [2] were 3.18 µM and > 353 µM, respectively.
In the same order, the values of `Cc1ccc(N2C(=O)Cc3ccccc3C2=O)c(C)c1` are 187 µM and > 377 µM.
With `CC(C)c1cccc(C(C)C)c1N1C(=O)c2cccc(N)c2C1=O`, in test [1], inhibition was half-maximal at 20.8 µM (IC50).
Consider `CC(C)c1cccc(C(C)C)c1N1C(=O)c2ccc(N)cc2C1=O`, for which, in test [2], 251 µM corresponded to half-maximal inhibition (IC50).
Consider `CC(C)c1cccc(C(C)C)c1N1C(=O)c2cccc([N+](=O)[O-])c2C1=O`, for which, in test [1], the IC50 was > 284 µM.
For `CC(C)c1cccc(C(C)C)c1N1C(=O)c2ccc([N+](=O)[O-])cc2C1=O`, the 50% inhibitory concentration (IC50) in test [1] was > 284 µM.
With `Cc1cccc(C)c1N1C(=O)Cc2ccccc2C1=O`, the IC50 in test [1] was 157 µM; in test [2] it was > 377 µM.
For `CC(C)C[C@H](NC(=O)C(O)[C@H](N)Cc1ccccc1)C(=O)O` (single isomer, unassigned) [UBENIMEX], the IC50 in test [2] is > 324 µM.
Take `CCCCC[C@H](CC(=O)NO)C(=O)N[C@H](C(=O)N1CCC[C@H]1CO)C(C)C` [ACTINONIN]: the IC50 is 0.83 µM in test [1] and > 259 µM in test [2].
